Screening results deposited in PubChem by several laboratories.
T cruzi repl = T. cruzi replication inhibition | T. cruzi beta-gal in NIH3T3, luminescence, 90 h | 300,000 compounds, 1.4% hits | inhibition, % (concentration not given with the values);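 active means mean inhibition across valid replicates above about 55%, limit read from the data; inconclusive means mean below that limit but half or more replicates reach it; inactive means mean below it, under half of replicates reach it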;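 further: signal also drops with host cell toxicity which is not excluded here; 0% = plate median of DMSO wells and 100% = zero luminescence signal; higher percent means less beta-gal luminescence so fewer parasites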
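Read-out: Parasite load inhibition, % | Test system: Mouse NIH/3T3 fibroblasts infected with β-gal-expressing T. cruzi Tulahuen C4 | Amount: 5,000 cells/well | Medium: DMEM, 2% fetal bovine serum | Signal: GalScreen β-gal luminescence, detergent lysis, 60 min | Timing: 3 h attach, ≥90 h co-culture | Also added: Tulahuen C4 trypomastigotes, 5000/well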
UBC13 inh = blocks human UBC13 polyubiquitin chain formation; P61088; TR-FRET; inhibition, % at 20 µM; 330,000 compounds, 0.47% hits; in the data active means inhibition above about 45%, passing the limit was not always enough; inconclusive means no clear call, values can overlap the other calls
Target sequence (P61088 whole entry, looked up): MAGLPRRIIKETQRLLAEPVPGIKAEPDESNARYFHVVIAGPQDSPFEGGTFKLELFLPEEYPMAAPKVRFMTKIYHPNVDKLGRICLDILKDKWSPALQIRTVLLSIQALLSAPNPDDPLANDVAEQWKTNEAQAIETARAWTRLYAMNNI
pCIP destab = compounds decreasing mouse p/CIP protein stability. Q05BA5. F442A p/CIP-EGFP cells, EGFP fluorescence, 16 h. decrease of EGFP signal, % at 10 µM. 290,000 compounds, 0.01% hits. AID 1984;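 active means EGFP signal decrease of at least 30% at 10 µM or well 3 SD below plate mean, unless failing retest; inactive means the rest, including hits failing retest or dose response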
AI-2 QS modul = Vibrio harveyi AI-2 quorum sensing modulation. Vibrio harveyi JMH597 AI-2 luminescence/OD600 ratio, 9 h; hits give low values; strain lacks LuxN and CqsS sensors; 0 = neutral-control median. AID 2094. activity change, % at 7.5 µM. 300,000 compounds, 0.4% hits; in the data active means activity change below about -75%, passing the limit was not always enough; inconclusive means no clear call, values can overlap the other calls;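 further: luminescence divided by OD600 gain over 9 h not by final OD600 alone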
PP1 counter = blocks human PP1-alpha phosphatase, a PP5 counter-screen. P62136. purified PP1alpha, OMFP fluorescence. inhibition, % at 6.7 µM. 320,000 compounds, 0.9% hits. AID 2235;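 active means inhibition above the mean inhibition of all tested compounds plus 3 SD, computed separately for each screening campaign, cut at about 15% in these data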
Target sequence (P62136 whole entry, looked up): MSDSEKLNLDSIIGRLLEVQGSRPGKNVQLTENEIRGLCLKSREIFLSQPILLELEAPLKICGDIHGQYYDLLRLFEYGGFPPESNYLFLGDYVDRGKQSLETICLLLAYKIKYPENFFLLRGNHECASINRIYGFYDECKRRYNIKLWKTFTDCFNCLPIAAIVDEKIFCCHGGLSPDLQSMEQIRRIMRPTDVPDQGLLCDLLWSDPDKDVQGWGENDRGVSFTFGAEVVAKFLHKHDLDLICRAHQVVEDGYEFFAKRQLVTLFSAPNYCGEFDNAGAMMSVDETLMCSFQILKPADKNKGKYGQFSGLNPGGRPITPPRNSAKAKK
PP1 confirm = confirmation of human PP1 phosphatase inhibitors | shares compounds with PP1 counter | purified PP1alpha, OMFP substrate fluorescence | inhibition, % at 6.7 µM | 1,900 compounds, 52% hits;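 active means mean PP1 inhibition above a set limit taken from the earlier primary screen, cut at about 15% in these data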
PP5 inh counter = inhibits human PP5 phosphatase in PP1 counter-screen; shares compounds with PP1 counter; purified PP5c, OMFP fluorescence; inhibition, % at 6.7 µM; 1,900 compounds, 4% hits;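 active means mean PP5 inhibition over triplicate wells above about 9.5% taken from the earlier PP1 screen, limit read from the data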
* = called active by the depositor; ? = inconclusive; nt = no result shown. This is a sample that favours compounds with a hit; in the whole collection about 2.8% have one here.

SMILES	T cruzi repl	UBC13 inh	pCIP destab	AI-2 QS modul	PP1 counter	PP1 confirm	PP5 inh counter
Cc1ccc(S(=O)(=O)N2CCOCC2)cc1C(=O)Nc1ccc(S(=O)(=O)Nc2nccs2)cc1	2	2	9	20	30*	0	-3
CCc1ccc(NC(=O)C2C3CCC(O3)C2C(=O)O)cc1 (stereo unspecified)	-26	-2	-15	10	74*	18*	38*
Cc1ccc(C2(C)NC(=O)N(CC(=O)Nc3nc(-c4ccccn4)cs3)C2=O)cc1 (stereo unspecified)	?	-7	nt	-4	26*	43*	5
C=C(C)C(=O)Nc1cccc(C2=NOC3(C2)C[C@@H](C(N)=O)N(C(=O)c2ccc(OC)cc2)C3)c1 (stereo partly specified)	-16	-127	0	18	18*	7	-1
COc1ccc(OC)c(S(=O)(=O)NCc2ccccn2)c1	-1	4	-2	9	-2	nt	nt
C/C(=N/NC(=O)CC1N=C(Cc2ccccc2)NNC1=O)c1cccnc1 (stereo unspecified)	-6	18	-6	5	4	nt	nt
Cc1cnc(NC(=O)CC(C)c2ccccc2)s1 (stereo unspecified)	-48	3	-3	3	0	nt	nt
Oc1cccc(Nc2nc(NCC3CCCO3)c3ccccc3n2)c1 (stereo unspecified)	52	34	-11	-20	9	nt	nt
COC(=O)C1=C(CSc2nc3c(cc2C#N)CN(C)CC3)OC(N)=C(C#N)C1c1ccccc1F (stereo unspecified)	32	-10	-36	19	18*	5	4
COc1ccc(OC)c(NC(=O)COC(=O)CCc2nc3ccccc3c(=O)[nH]2)c1	nt	-5	nt	nt	nt	nt	nt
Cc1ccc(OCCNC(=O)CNC(=O)c2ccc3c(c2)OCO3)cc1	-23	-3	nt	12	-5	nt	nt
CC1CCN(C(=O)C2CCN(c3ncnc4c3nc3n4CCCCC3)CC2)CC1	6	35	1	5	1	nt	nt
CCC1CCCCN1S(=O)(=O)c1ccc(C(=O)Nc2nnc(-c3cccs3)o2)cc1 (stereo unspecified)	nt	-42	3	nt	41*	33*	2
O=C(c1ccccc1)N1N=C(C(F)(F)F)CC1(O)c1ccc(F)cc1 (stereo unspecified)	-25	-8	-12	-9	3	nt	nt
COc1ccc(-c2nnc(NC(=O)c3ccc(F)cc3)o2)cc1	46	-2	16	?	24*	25*	-3
O=C(O)c1cc(-c2ccc(Cl)cc2)n(-c2ccc(Cl)cc2)n1	-4	-4	1	27	43*	45*	-3
CCN1CCN(c2ccc(S(=O)(=O)N3CCCCC3)cc2NC(=O)c2cccc(F)c2)CC1	49	7	nt	17	-4	nt	nt
CCC(=O)NC(c1ccc(C)cc1)c1cc([N+](=O)[O-])c2cccnc2c1O (stereo unspecified)	63*	nt	-4	-27	39*	12	12*
CC1(C)Cc2c(sc3c2c(=N)n(Cc2ccco2)c(=O)n3CC(=O)Nc2cccc(Cl)c2)CO1	26	-3	1	5	20*	6	3
C[C@@H]1CC[C@@]2(O[C@@H](CCO)C[C@@H](O)[C@@H]2O)O1	-4	5	nt	19	0	nt	nt
CC(C)CN(C(=O)C1CCC1)c1c(N)n(Cc2ccccc2)c(=O)[nH]c1=O	nt	13	nt	nt	nt	nt	nt
O=C(COC(=O)c1ccccc1C(=O)c1ccc(Cl)cc1)NCC1CCCO1 (stereo unspecified)	0	-13	0	5	0	nt	nt
Cc1ccc(S(=O)(=O)N2[C@@H](c3ccc(Cl)cc3)C(C(=O)O)=CC[C@H]2c2ccc(Cl)cc2)cc1	nt	-25	nt	nt	21*	12	0
Cn1c(CNC(=O)C2CCC(=O)N(CCc3cccc(F)c3)C2)nc2ccccc21 (stereo unspecified)	-11	7	-1	21	-6	nt	nt
O=C(CCCCCn1c(SCC(=O)c2ccccc2)nc2ccccc2c1=O)NCc1ccco1	15	2	-5	16	5	nt	nt
SMILES	T cruzi repl	UBC13 inh	pCIP destab	AI-2 QS modul	PP1 counter	PP1 confirm	PP5 inh counter
CCOc1cccc(/C=N/Nc2ccc(S(=O)(=O)N(CC)CC)cn2)c1O	8	-33	5	16	31*	33*	-2
Cc1ccc(S(=O)(=O)N2[C@@H](c3ccc(F)cc3)C(C(=O)O)=CC[C@H]2c2ccc(C(C)C)cc2)cc1	nt	-42	nt	nt	19*	12	3
O=C(Nc1ccccc1F)C1CCCN(S(=O)(=O)c2ccccc2)C1 (stereo unspecified)	-4	3	-12	-19	-5	nt	nt
c1ccc(N(c2ccccc2)c2nc(-n3ccnc3)nc(-n3ccnc3)n2)cc1	47	11	-10	14	50*	50*	0
CCOC(=O)c1sc(-c2cccc(C(F)(F)F)c2)nc1O	7	0	-1	45	18*	17*	-3
Cc1ccc(NC(=O)c2cc(-c3ccco3)nc3ccccc23)cc1S(=O)(=O)N1CCOCC1	-13	20	-5	41	23*	24*	3
O=[N+]([O-])c1ccc(C2=NCCO2)cc1	-1	-12	-10	43	-2	nt	nt
COc1ccc(COC(=O)CN2C(=O)NC3(CCCC3)C2=O)cc1F	-12	-2	nt	-4	34*	-3	-3
Nc1ccc2c(c1)C/C(=C/c1ccco1)C2=O	-13	10	-3	17	51*	9	3
CC(=O)NCCC(=O)NCc1ccc(F)cc1	3	-11	-12	17	19*	-6	-7
CCOc1ccc(N2CSC3=C(C#N)C(c4ccco4)CC(=O)N3C2)cc1 (stereo unspecified)	-3	15	-8	-7	31*	13	13*
Cn1cc(CN2CCCC(C(=O)c3ccc(-c4ccccc4)cc3)C2)cn1 (stereo unspecified)	?	-3	-4	3	-2	nt	nt
C#CCOCCOCCOCCNc1nc(N2CCN(C(=O)Cn3cc(CCCCN)nn3)CC2)nc(N2CCN(C(=O)Cn3cc(CC(C)O)nn3)CC2)n1 (stereo unspecified)	-5	8	6	26	2	nt	nt
CC1=Nn2c(nnc2-c2cc(-c3ccccc3)n[nH]2)SC1	-6	3	-2	5	0	nt	nt
CCOc1ccc(OCCC(=O)N(CC)CC(=O)Nc2c(F)cccc2F)cc1	nt	2	nt	nt	-3	nt	nt
CC1CCCN(S(=O)(=O)c2ccc(C(=O)Nc3nnc(-c4ccccn4)o3)cc2)C1 (stereo unspecified)	-14	-11	-13	46	18*	15*	-1
Cc1ccc(-n2nc(C(=O)O)cc2-c2ccccc2)cc1	-13	6	2	17	33*	31*	-4
CCc1c(C)nc2cc(-c3cc(OC)cc(OC)c3)nn2c1N1CCCC1	26	4	13	11	-2	nt	nt
Cc1cc(C)cc(NC(=O)C(=O)NCCCN2CCCC2=O)c1	2	-1	nt	27	-5	nt	nt
